The source of these data is ChEMBL document CHEMBL1932952, “Synthesis and biochemical analysis of 2,2,3,3,4,4,5,5,6,6,7,7-dodecafluoro-N-hydroxy-octanediamides as inhibitors of human histone deacetylases” (Bioorg Med Chem, 2012).

For one test, the target named is Histone deacetylase 1 (Homo sapiens, UniProt Q13547). Briefly: Inhibition of recombinant human HDAC1 using Boc-L-Lys(acetyl)-MCA as substrate by fluorogenic enzymatic assay.
The target of test [1] is Histone deacetylase. Briefly: Inhibition of HDAC in human K562 cells using Boc-L-Lys(trifluoroacetyl)-MCA as substrate by fluorogenic cellular assay. The test is classed as cell-based. A digest of the protocol: (§1)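 K562 cells were grown in RPMI with 10% FCS, L-glutamine and gentamycin, then pelleted. Lysis in 50 mM Tris–HCl pH 8.5, 1 M NaCl, 1 mM MgCl₂, Triton X-100 (up to 5× pellet volume), 2 h at 37 °C. The diluted lysate replaces recombinant enzyme in the two-step fluorogenic trypsin-coupled assay with substrate at 20 µM final. Read-out is AMC fluorescence (ex 390, em 460 nm), giving IC50.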

Test [2] addresses T1, Histone deacetylase-like amidohydrolase (Alcaligenes sp. (strain DSM 11172) (Bordetella sp. (strain FB188)), UniProt Q70I53).
T1 sequence (Q70I53 whole entry): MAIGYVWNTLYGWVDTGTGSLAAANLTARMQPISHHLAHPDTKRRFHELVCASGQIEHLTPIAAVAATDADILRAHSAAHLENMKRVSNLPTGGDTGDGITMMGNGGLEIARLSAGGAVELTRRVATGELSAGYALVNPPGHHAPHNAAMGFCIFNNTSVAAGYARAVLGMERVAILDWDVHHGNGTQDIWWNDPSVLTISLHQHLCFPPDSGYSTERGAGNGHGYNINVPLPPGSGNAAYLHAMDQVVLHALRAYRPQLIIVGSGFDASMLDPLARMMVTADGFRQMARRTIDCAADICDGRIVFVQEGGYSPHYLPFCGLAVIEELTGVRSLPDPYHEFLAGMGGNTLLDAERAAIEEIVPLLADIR
Briefly: Inhibition of Bordetella FB188 HDAH using Boc-L-Lys(acetyl)-MCA as substrate by fluorogenic enzymatic assay.

A further test addresses T2, Histone deacetylase 7 (Homo sapiens, UniProt Q8WUI4).
T2 sequence (Q8WUI4 whole entry): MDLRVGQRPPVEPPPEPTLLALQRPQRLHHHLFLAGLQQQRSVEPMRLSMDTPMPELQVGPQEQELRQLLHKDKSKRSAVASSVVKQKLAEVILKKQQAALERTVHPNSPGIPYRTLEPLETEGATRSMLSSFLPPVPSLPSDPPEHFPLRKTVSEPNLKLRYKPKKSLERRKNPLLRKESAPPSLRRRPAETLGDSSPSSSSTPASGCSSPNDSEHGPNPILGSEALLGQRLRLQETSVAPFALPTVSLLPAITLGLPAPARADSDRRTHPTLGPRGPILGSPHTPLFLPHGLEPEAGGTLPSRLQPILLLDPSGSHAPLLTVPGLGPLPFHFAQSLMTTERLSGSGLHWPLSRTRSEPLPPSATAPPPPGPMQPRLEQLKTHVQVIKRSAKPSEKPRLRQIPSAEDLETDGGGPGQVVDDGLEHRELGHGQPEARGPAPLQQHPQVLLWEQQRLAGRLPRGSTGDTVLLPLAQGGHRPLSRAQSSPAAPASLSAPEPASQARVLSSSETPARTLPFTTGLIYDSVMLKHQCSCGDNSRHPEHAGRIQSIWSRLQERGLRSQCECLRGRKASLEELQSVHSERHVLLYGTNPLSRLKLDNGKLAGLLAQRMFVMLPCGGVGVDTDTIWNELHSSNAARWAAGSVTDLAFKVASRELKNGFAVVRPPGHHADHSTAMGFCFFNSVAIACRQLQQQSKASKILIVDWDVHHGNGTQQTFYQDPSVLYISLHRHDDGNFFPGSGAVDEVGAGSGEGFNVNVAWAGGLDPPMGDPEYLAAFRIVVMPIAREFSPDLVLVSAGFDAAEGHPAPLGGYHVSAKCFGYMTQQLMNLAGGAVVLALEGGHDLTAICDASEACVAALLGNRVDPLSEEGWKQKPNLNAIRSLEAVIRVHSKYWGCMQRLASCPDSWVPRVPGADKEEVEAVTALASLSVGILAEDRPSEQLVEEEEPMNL
Briefly: Inhibition of recombinant human HDAC7 using Boc-L-Lys(trifluoroacetyl)-MCA as substrate by fluorogenic enzymatic assay.

The next test deals with T3, Histone deacetylase 8 (Homo sapiens, UniProt Q9BY41).
T3 sequence (Q9BY41 whole entry): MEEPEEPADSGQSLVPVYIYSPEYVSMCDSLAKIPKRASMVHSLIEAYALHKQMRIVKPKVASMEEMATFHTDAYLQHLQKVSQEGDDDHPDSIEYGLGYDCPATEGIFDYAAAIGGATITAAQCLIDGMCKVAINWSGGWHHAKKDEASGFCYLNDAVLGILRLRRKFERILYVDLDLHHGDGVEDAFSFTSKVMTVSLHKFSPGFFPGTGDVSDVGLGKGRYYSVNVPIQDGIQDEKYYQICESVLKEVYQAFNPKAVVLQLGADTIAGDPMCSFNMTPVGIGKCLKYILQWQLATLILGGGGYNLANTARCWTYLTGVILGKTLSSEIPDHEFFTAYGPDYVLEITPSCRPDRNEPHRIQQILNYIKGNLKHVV
Briefly: Inhibition of recombinant human HDAC8 using Boc-L-Lys(trifluoroacetyl)-MCA as substrate by fluorogenic enzymatic assay.

The target in test [3] is Histone deacetylase. Briefly: Inhibition of HDAC in human K562 cells using Boc-L-Lys(acetyl)-MCA as substrate by fluorogenic cellular assay. The test is classed as cell-based. A digest of the protocol: as §1
The target of test [4] is T4, Protein deacetylase HDAC6 (Homo sapiens, UniProt Q9UBN7).
T4 sequence (Q9UBN7 whole entry): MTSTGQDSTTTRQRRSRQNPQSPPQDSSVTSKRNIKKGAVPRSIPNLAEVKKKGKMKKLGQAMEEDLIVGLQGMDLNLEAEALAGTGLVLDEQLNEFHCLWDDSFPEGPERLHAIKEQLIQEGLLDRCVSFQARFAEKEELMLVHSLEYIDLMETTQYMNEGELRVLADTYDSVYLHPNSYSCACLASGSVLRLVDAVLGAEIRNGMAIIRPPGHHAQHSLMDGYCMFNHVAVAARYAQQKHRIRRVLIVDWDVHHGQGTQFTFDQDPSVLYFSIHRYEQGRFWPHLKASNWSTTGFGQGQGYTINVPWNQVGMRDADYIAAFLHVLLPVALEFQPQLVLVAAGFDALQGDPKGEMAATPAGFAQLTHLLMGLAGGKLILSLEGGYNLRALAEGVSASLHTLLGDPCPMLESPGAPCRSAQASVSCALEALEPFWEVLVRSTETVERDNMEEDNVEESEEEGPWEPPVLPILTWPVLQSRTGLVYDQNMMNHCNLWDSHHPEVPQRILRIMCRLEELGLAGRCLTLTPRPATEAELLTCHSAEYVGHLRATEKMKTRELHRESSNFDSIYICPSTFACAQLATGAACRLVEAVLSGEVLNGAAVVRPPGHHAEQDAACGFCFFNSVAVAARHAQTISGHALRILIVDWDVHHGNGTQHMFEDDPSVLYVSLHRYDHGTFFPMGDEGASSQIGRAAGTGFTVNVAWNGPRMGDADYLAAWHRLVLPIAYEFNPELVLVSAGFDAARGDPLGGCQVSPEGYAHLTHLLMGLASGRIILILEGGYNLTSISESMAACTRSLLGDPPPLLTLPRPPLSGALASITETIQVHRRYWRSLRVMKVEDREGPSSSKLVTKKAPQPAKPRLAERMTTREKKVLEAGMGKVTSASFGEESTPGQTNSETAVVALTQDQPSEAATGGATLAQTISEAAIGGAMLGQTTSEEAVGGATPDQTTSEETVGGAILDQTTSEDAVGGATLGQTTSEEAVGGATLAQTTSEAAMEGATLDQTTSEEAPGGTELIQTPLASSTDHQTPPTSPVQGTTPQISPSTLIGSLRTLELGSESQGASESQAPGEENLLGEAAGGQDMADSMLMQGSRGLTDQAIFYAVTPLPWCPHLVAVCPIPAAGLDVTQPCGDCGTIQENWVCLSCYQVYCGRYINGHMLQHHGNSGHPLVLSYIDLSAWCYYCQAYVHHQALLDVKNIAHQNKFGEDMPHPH
Briefly: Inhibition of recombinant human HDAC6 using Boc-L-Lys(acetyl)-MCA as substrate by fluorogenic enzymatic assay.

Where only a bound is given, the exact number is not on record here.

Sequence of Histone deacetylase 1 (Q13547 whole entry): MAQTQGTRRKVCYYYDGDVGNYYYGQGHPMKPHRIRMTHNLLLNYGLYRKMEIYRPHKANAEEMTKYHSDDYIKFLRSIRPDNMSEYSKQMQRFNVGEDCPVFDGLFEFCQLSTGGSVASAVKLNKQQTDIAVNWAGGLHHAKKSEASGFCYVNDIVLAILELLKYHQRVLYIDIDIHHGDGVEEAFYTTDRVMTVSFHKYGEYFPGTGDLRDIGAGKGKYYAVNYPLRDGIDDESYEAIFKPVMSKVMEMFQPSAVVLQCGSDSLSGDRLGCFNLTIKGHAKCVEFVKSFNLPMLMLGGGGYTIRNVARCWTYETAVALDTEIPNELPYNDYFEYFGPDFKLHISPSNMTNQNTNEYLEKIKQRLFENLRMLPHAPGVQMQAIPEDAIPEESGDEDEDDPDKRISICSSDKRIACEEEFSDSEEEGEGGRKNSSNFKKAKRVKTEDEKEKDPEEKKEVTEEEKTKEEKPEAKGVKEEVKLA

In the case of `O=C(NO)C(F)(F)C(F)(F)C(F)(F)C(F)(F)C(F)(F)C(F)(F)C(=O)Nc1ccc2ccccc2c1`, the Kd on Histone deacetylase 1 worked out at 12 µM; in test [2], 0.16 µM; on Histone deacetylase 7 it was 11 µM; on Histone deacetylase 8, 49 µM; in test [4], 6.8 µM. Moreover, the IC50 is 45 µM against Histone deacetylase [1] and more than 50 µM against Histone deacetylase [3].

On to `CC(=O)Nc1ccc(NC(=O)C(F)(F)C(F)(F)C(F)(F)C(F)(F)C(F)(F)C(F)(F)C(=O)NO)cc1`, for which the Kd came to 18 µM at Histone deacetylase 1; 1.3 µM in test [2]; 13 µM at Histone deacetylase 7; 36 µM on Histone deacetylase 8; 9.2 µM in test [4]. In addition, the concentration for half-maximal inhibition (IC50) against Histone deacetylase [1] and at Histone deacetylase [3] was more than 50 µM in each case.

On to `O=C(NO)C(F)(F)C(F)(F)C(F)(F)C(F)(F)C(F)(F)C(F)(F)C(=O)Nc1cc2ccccc2c2ccccc12`, for which the Kd at Histone deacetylase 1 is 18 µM; in test [2], 0.29 µM; at Histone deacetylase 7 it was 11 µM; on Histone deacetylase 8 it was 5.3 µM; in test [4], 10 µM.

`O=C(NO)C(F)(F)C(F)(F)C(F)(F)C(F)(F)C(F)(F)C(F)(F)C(=O)Nc1ccc2cc3ccccc3cc2c1`: the Kd on Histone deacetylase 1 was 65 µM; in test [2] it was 9.1 µM; at Histone deacetylase 7 it was 38 µM; at Histone deacetylase 8, 60 µM; in test [4] it was 11 µM.

Consider `O=C(NO)C(F)(F)C(F)(F)C(F)(F)C(F)(F)C(F)(F)C(F)(F)C(=O)Nc1ccc(-c2ccccc2)cc1`, for which the Kd at Histone deacetylase 1 turned out to be 31 µM; in test [2], 8.8 µM; at Histone deacetylase 7, 14 µM; on Histone deacetylase 8 it was 57 µM; in test [4] it was 49 µM.

Take `Cc1ccc(NC(=O)C(F)(F)C(F)(F)C(F)(F)C(F)(F)C(F)(F)C(F)(F)C(=O)NO)cc1`: the dissociation constant Kd on Histone deacetylase 1 is 14 µM; in test [2], 0.27 µM; on Histone deacetylase 7 it was 52 µM; on Histone deacetylase 8, 34 µM; in test [4] it was more than 100 µM.

With `N#Cc1ccc(NC(=O)C(F)(F)C(F)(F)C(F)(F)C(F)(F)C(F)(F)C(F)(F)C(=O)NO)cc1`, the Kd on Histone deacetylase 1 is 18 µM; in test [2] it was 0.23 µM; at Histone deacetylase 7 it was 32 µM; at Histone deacetylase 8, 35 µM; in test [4], 71 µM.

Regarding `O=C(NO)C(F)(F)C(F)(F)C(F)(F)C(F)(F)C(F)(F)C(F)(F)C(=O)Nc1ccccc1-c1ccccc1`, the Kd at Histone deacetylase 1 stood at 49 µM; in test [2] it was 0.86 µM; at Histone deacetylase 7, 14 µM; at Histone deacetylase 8, 5.3 µM; in test [4], 9.2 µM. For the same compound, the IC50 against Histone deacetylase [1] and against Histone deacetylase [3] was more than 50 µM in each case.

`O=C(NO)C(F)(F)C(F)(F)C(F)(F)C(F)(F)C(F)(F)C(F)(F)C(=O)Nc1ccc(-c2cnnn2-c2ccccc2)cc1`: the dissociation constant Kd is 66 µM at Histone deacetylase 1; 4.5 µM in test [2]; 12 µM on Histone deacetylase 7; more than 100 µM on Histone deacetylase 8; 47 µM in test [4].

As for `O=C(NO)C(F)(F)C(F)(F)C(F)(F)C(F)(F)C(F)(F)C(F)(F)C(=O)Nc1cccc2ccccc12`, the Kd is 29 µM on Histone deacetylase 1; 0.37 µM in test [2]; 20 µM at Histone deacetylase 7; 19 µM at Histone deacetylase 8; 32 µM in test [4].

Regarding `O=C(NO)C(F)(F)C(F)(F)C(F)(F)C(F)(F)C(F)(F)C(F)(F)C(=O)Nc1ccc(Cl)cc1`, the dissociation constant Kd at Histone deacetylase 1 came to 12 µM; in test [2] it was 0.21 µM; on Histone deacetylase 7, 19 µM; at Histone deacetylase 8, 35 µM; in test [4], 23 µM.

In the case of `O=C(Nc1ccccc1)C(F)(F)C(F)(F)C(F)(F)C(F)(F)C(F)(F)C(F)(F)C(=O)Nc1ccccc1`, the Kd was more than 100 µM at Histone deacetylase 1; 27 µM in test [2]; more than 100 µM at Histone deacetylase 7; more than 100 µM at Histone deacetylase 8; more than 100 µM in test [4].

For the compound `O=C(NO)C(F)(F)C(F)(F)C(F)(F)C(F)(F)C(F)(F)C(F)(F)C(=O)Nc1cccc(-c2ccccc2)c1`, the Kd at Histone deacetylase 1 came out at 30 µM; in test [2], 0.45 µM; at Histone deacetylase 7 it was 14 µM; at Histone deacetylase 8, 60 µM; in test [4], 15 µM.

On to `O=C(NO)C(F)(F)C(F)(F)C(F)(F)C(F)(F)C(F)(F)C(F)(F)C(=O)Nc1ccc(-c2cn(-c3ccccc3)nn2)cc1`, for which the Kd was more than 100 µM on Histone deacetylase 1; 7 µM in test [2]; 30 µM on Histone deacetylase 7; more than 100 µM at Histone deacetylase 8; 8.2 µM in test [4].

With `O=C(NO)C(F)(F)C(F)(F)C(F)(F)C(F)(F)C(F)(F)C(F)(F)C(=O)Nc1ccc2ccc3cccc4ccc1c2c34`, the Kd on Histone deacetylase 1 is 22 µM; in test [2] it was 0.6 µM; on Histone deacetylase 7, 75 µM; at Histone deacetylase 8 it was 47 µM; in test [4] it was 17 µM.

The Kd is the concentration at which binding is half-saturated. One may read the IC50 as the midpoint of a concentration-inhibition curve. High values mean weaker potency, low ones greater potency.
